Assay: Toxicity liver stage against HepG2, at 10uM
Assay type: cell-based
Parameters: test concentration 10 uM, cell line HepG2-A16-CD81EGFP
Conditions: human, HepG2-A16-CD81EGFP cells; read-out: INHIBITION
How it was run: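 Uninfected HepG2-A16-CD81EGFP cells, 3 × 10^3 per well, 1536-well, plated on prespotted compound at 10 μM final, parasite-free screening media added to match infected plates; puromycin 10 μM positive, DMSO 0.5% negative; run in parallel with 48 h PbLuc assay at 37 °C, 5% CO2; viability by CellTiter-Glo luminescence, normalized to controls.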
`O=C1CCCc2nccc(-c3ccccc3)c21` showed a cytotoxicity at 10 µM of 3.15%. For `Cc1n[nH]c(=O)c2c(NC(=O)CN3CCOC(C)C3)oc(C)c12` (stereo unspecified), the cytotoxicity at 10 µM was -0.524%. Work on `C[C@@H](NC(=O)c1cccnc1)c1onc(-c2ccccc2)c1C(=O)O` yielded a cytotoxicity at 10 µM of 10.1%. Molecule `COc1ccc2c(c1)nc1n2[C@@H](CNC(=O)c2ccccn2)COC1` has a cytotoxicity at 10 µM of -3.03%. `Oc1ccc([C@H]2Oc3cc(O)cc(O)c3C[C@@H]2O)cc1` showed a cytotoxicity at 10 µM of 4.94%. With `N#Cc1ccc(OC2CCN(C(=O)c3ccccc3Cl)CC2)nc1` the cytotoxicity at 10 µM was 3.93%. Molecule `CCN1C(=O)CCC12CCN(S(=O)(=O)c1ccc(C#N)cc1)CC2` has a cytotoxicity at 10 µM of 1.82%. With `Cc1noc(C2CCC3(CCN(C(=O)c4cc(C5CC5)on4)CC3)O2)n1` (stereo unspecified) the cytotoxicity at 10 µM was 3.1%. With `O=C(NCc1ccco1)[C@@]12CCO[C@@H]1CCN(Cc1nccs1)C2` the cytotoxicity at 10 µM was 14.6%. `Cc1occc1C(=O)N1CCn2cnc(COCC3CC3)c2C1` gave a cytotoxicity at 10 µM of -6.4%. `CN(C(=O)Cn1nc(-c2ccccc2F)ccc1=O)C1CCS(=O)(=O)C1` (stereo unspecified) showed a cytotoxicity at 10 µM of 2.21%. `COc1ccc(N2CCN(C(=O)Cn3nc(C)c(Cl)c3C)CC2)cc1` showed a cytotoxicity at 10 µM of 1.58%. Work on `Cc1nc(N2CCN(C(=O)c3ccco3)CC2)c2c(n1)c(C)nn2C` yielded a cytotoxicity at 10 µM of 12.1%. Molecule `CCc1noc(C2CCCCN2C(=O)c2ccc3c(c2)OCO3)n1` (stereo unspecified) has a cytotoxicity at 10 µM of 1.75%. For `CN(C)c1nccc(C2CN(c3cnccn3)CCO2)n1` (stereo unspecified), the cytotoxicity at 10 µM was 7.95%. Work on `Cc1nccc(CN2Cc3nccn3CC2c2ccccc2)n1` (stereo unspecified) yielded a cytotoxicity at 10 µM of 3.1%. With `CN(C)c1nccnc1C1CCCN(c2cnccn2)C1` (stereo unspecified) the cytotoxicity at 10 µM was -4.92%. `CN1CCOC(C)(C(=O)Nc2nc(C(C)(C)C)cs2)C1` (stereo unspecified) showed a cytotoxicity at 10 µM of 6.52%. For `CC(C)N1CC[C@@](C)(O)[C@H](n2ccc(=O)[nH]c2=O)C1`, the cytotoxicity at 10 µM was 6.61%. Work on `COc1ccc(-c2cnc(N(C)C)nc2C2CN(C(C)=O)CCO2)cc1` (stereo unspecified) yielded a cytotoxicity at 10 µM of -31.9%. Molecule `COc1cccc(CN2CCC(c3nn(CCN)c4nccnc34)C2)c1` (stereo unspecified) has a cytotoxicity at 10 µM of -24.7%. Work on `CN(C)C(=O)CN1CCCC1c1nccnc1Nc1ccccn1` (stereo unspecified) yielded a cytotoxicity at 10 µM of -15%. Molecule `COC(=O)Nc1cccc(C(=O)N(C)Cc2cccc(O)c2)c1` has a cytotoxicity at 10 µM of -5.88%. Work on `CCN(CC)CCCNC(=O)Nc1c(C)cccc1C(C)C` yielded a cytotoxicity at 10 µM of -0.847%. `COc1cccc(-c2n[nH]cc2CNC2CCCN(C)C2)c1` (stereo unspecified) gave a cytotoxicity at 10 µM of -8.86%. With `Cc1ccc(CN(CC(=O)NCC2CCOC2)c2ccc(F)cc2)o1` (stereo unspecified) the cytotoxicity at 10 µM was 9.83%. In the case of `Cc1cc(CN(CC(N)=O)CC(C)C)no1`, the cytotoxicity at 10 µM was 3.72%. `CN(C)c1cc(C(=O)Nc2ccccc2C(=O)NC(C)(C)C)ccn1` gave a cytotoxicity at 10 µM of 2.46%. Molecule `NC(=O)CCn1ccc(NC(=O)c2ccc(Br)o2)n1` has a cytotoxicity at 10 µM of -1.39%. `C1CCC(CNC2CCCN(Cc3noc(C4CC4)n3)C2)C1` (stereo unspecified) showed a cytotoxicity at 10 µM of -2.34%. `CN1CCCN(C(=O)NCc2ccccc2Cn2cncn2)CC1` showed a cytotoxicity at 10 µM of 3.58%. Work on `Cc1cccn2cc(CN3CCCC(O)C3)nc12` (stereo unspecified) yielded a cytotoxicity at 10 µM of 2.25%. `COC(=O)CN(C(=O)c1cc(C(C)C)no1)c1cccc(F)c1` showed a cytotoxicity at 10 µM of 11.3%. For `Cc1cc(C)cc(OCCN(C)Cc2ccc(S(=O)(=O)N(C)C)o2)c1`, the cytotoxicity at 10 µM was 8.2%. In the case of `Cc1ccc2nc(CNc3ccccc3C(=O)NC3CC3)cn2c1`, the cytotoxicity at 10 µM was 3.16%. With `CS(=O)(=O)Cc1nc(CN2CCOc3ccccc3C2)cs1` the cytotoxicity at 10 µM was 5.81%. With `Cc1cnccc1NC(=O)CCc1ccsc1` the cytotoxicity at 10 µM was -3.51%. Work on `Cn1cccc1C(=O)NC[C@H]1C[C@@H]2CN(C(=O)c3ccco3)C[C@@H]2O1` yielded a cytotoxicity at 10 µM of -105%. Molecule `CC(=O)N1CCCC2(CCN(c3nncs3)C2)C1` (stereo unspecified) has a cytotoxicity at 10 µM of -103%. `CN1CCN(CC2CC2)C(=O)c2cnc(N3CCCCC3)nc21` showed a cytotoxicity at 10 µM of 4.84%. For `O=C1CSc2ccccc2N1Cc1noc(C2CCCO2)n1` (stereo unspecified), the cytotoxicity at 10 µM was 8.35%. In the case of `O=C(NCCc1c[nH]cn1)c1ccc(S(=O)(=O)NC2CCCC2)cc1`, the cytotoxicity at 10 µM was -7.2%. `CN(Cc1nccs1)c1nccc(N2CCN[C@H]3CS(=O)(=O)C[C@H]32)n1` showed a cytotoxicity at 10 µM of -5%. With `CSc1nccc(N2CCC(=O)N(CC3CC3)C(C(C)C)C2)n1` (stereo unspecified) the cytotoxicity at 10 µM was -2.02%. Molecule `Cc1cc(C)n(CCCN(CCN2CCOCC2)Cc2ccco2)n1` has a cytotoxicity at 10 µM of 8.97%. In the case of `NCC1CN(c2nc(-c3cccnc3)nc3c2CCNCC3)CCO1` (stereo unspecified), the cytotoxicity at 10 µM was -17.6%. Work on `c1cncc(C(Cn2cnnc2)N2CCOCC2)c1` (stereo unspecified) yielded a cytotoxicity at 10 µM of -5.11%. Molecule `CSc1ccc(-c2nc(CN3CCNCC3C)c(C)o2)cc1` (stereo unspecified) has a cytotoxicity at 10 µM of -5.58%. Molecule `CC(C)Oc1cccc2c1c(NC(=O)CN(C)C)nn2CC(F)(F)F` has a cytotoxicity at 10 µM of -9.69%. For `Nc1nc(CC(=O)N2CCCC(CCc3cccc(F)c3)C2)cc(=O)[nH]1` (stereo unspecified), the cytotoxicity at 10 µM was -6.12%. `Cc1nonc1OCCNC(=O)COc1ccc(Cl)cc1Cl` showed a cytotoxicity at 10 µM of 3.95%. `O=C(c1cc[nH]n1)N1CCC(c2nccn2Cc2ccncc2)CC1` showed a cytotoxicity at 10 µM of 0.216%. Molecule `CCN(Cc1ccc(O)c(C(=O)O)c1)CC1CCOCC1` has a cytotoxicity at 10 µM of -5.24%. In the case of `Cn1ncc(NC(=O)Cn2ccc(-c3cccc(F)c3)n2)n1`, the cytotoxicity at 10 µM was 1.73%. In the case of `COCC(=O)N1CCC(C(=O)Nc2ccc(S(N)(=O)=O)cc2)CC1`, the cytotoxicity at 10 µM was -1.47%. Molecule `CC(C)c1ccnc(N[C@H]2COC[C@@H]2N2CCCC2)n1` has a cytotoxicity at 10 µM of -4.48%. `CN1CC(c2ccccc2)CC12CCN(C(=O)c1ccncc1)CC2` (stereo unspecified) showed a cytotoxicity at 10 µM of -7.96%. `Cc1nc(CN2CCN(c3ccc4nncn4n3)C(C)C2)oc1C` (stereo unspecified) gave a cytotoxicity at 10 µM of -2.91%. `Cc1cc(C(=O)N2CCCC2)ccc1NCC(=O)N1CCOCC1` gave a cytotoxicity at 10 µM of -5%. In the case of `CC(C)OCCCNC(=O)CS(=O)(=O)Cc1ccc(C(C)C)cc1`, the cytotoxicity at 10 µM was 0.239%. `O=C(NCCNc1ccccn1)Nc1cc(C(F)(F)F)c[nH]c1=O` gave a cytotoxicity at 10 µM of -16.5%. For `O=C(Nc1cccc(F)c1)C1CCCN1c1nccs1` (stereo unspecified), the cytotoxicity at 10 µM was -4.72%. For `CSCC(=O)N1CCCN(Cc2cscn2)CC1`, the cytotoxicity at 10 µM was -5.28%. Work on `CCc1n[nH]c(C2CN(C(=O)CCc3cscn3)CCO2)n1` (stereo unspecified) yielded a cytotoxicity at 10 µM of -8.42%. With `Cc1nnc(N2CCOC(C)C2)c(C#N)c1C` (stereo unspecified) the cytotoxicity at 10 µM was -11.7%. `CC(C)c1cc(NC(=O)CN2CCn3c(nnc3C3CC3)C2)on1` gave a cytotoxicity at 10 µM of -14.1%. `Cc1nc(C)n(CC2CCCN(CC(=O)N3CCCC3)C2)n1` (stereo unspecified) showed a cytotoxicity at 10 µM of -8.31%. `CC(Cc1cccs1)C(=O)NCc1cccc(N2CCCC2=O)c1` (stereo unspecified) gave a cytotoxicity at 10 µM of 2.4%. Molecule `CC1CN(C(=O)NCCCn2cncn2)CCO1` (stereo unspecified) has a cytotoxicity at 10 µM of -6.82%. In the case of `Cn1ccnc1C1(O)CCN(C(=O)Cc2ccccc2)CC1`, the cytotoxicity at 10 µM was 5.09%. Molecule `Cc1cc(C)nc(N2CCN(Cc3nccn3C)CC2)n1` has a cytotoxicity at 10 µM of -20.9%. Molecule `Fc1cccnc1O[C@@H]1CC[C@H]2[C@H]1OCCN2Cc1nccs1` has a cytotoxicity at 10 µM of 4.93%. `O=C(c1cnccn1)N1CCO[C@H]2[C@H](OCc3cccnc3)CC[C@@H]21` gave a cytotoxicity at 10 µM of -9.45%. Work on `Cc1cccc(CN2CC3(CCN(S(=O)(=O)C4CC4)CC3)OCC2=O)n1` yielded a cytotoxicity at 10 µM of -3.27%. In the case of `CCc1nc2ccccc2c(=O)n1CC1(O)CCN(C(=O)COC)CC1`, the cytotoxicity at 10 µM was -2.76%. With `C1CC(CO[C@@H]2CC[C@H]3[C@H]2OCCN3CC2CCOCC2)CCO1` the cytotoxicity at 10 µM was 13.7%. Molecule `COc1ccc(CN2CCOC3(CCCN(C(C)=O)C3)C2)cc1` (stereo unspecified) has a cytotoxicity at 10 µM of 3.88%. Work on `O=C(CN1CCCC1=O)N1CCC(O)(Cn2ccc3ccncc32)CC1` yielded a cytotoxicity at 10 µM of -5.55%. With `CO[C@H]1CCN(Cc2cnn(C)c2)[C@@H]2CN(Cc3ccncc3)C[C@H]12` the cytotoxicity at 10 µM was 2.29%. For `Cc1ncc(CN2C[C@H]3CC(OCc4ccccc4)C[C@H]3C2)cn1` (stereo partly specified), the cytotoxicity at 10 µM was -24.3%. For `CCOC(=O)Cn1c(=O)[nH]c2cn(-c3ccccc3)c(=O)n21`, the cytotoxicity at 10 µM was 0.379%.
